# UBC9 SUMO inh: blocks human SUMOylation mediated by UBC9. HTRF SUMOylation assay, SAE1/SAE2 + UBC9, in vitro. actives 0.36% (n = 290,000). P63279. inhibition, % at 35 µM; in the data active means inhibition above about 50%, passing the limit was not always enough
# HKDC1 inhibitor: HKDC1 (human) hexokinase inhibition. recombinant HKDC1, G6PDH/diaphorase resazurin coupled fluorescence. inhibition, % at 20 µM. actives 0.16% (n = 340,000). Q2TB90;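 active means inhibition above about 35% when tested at 20 µM, limit read from the data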;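 further: plate controls were DMSO wells with enzyme for no effect and DMSO wells lacking enzyme for full effect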
# Target sequence (Q2TB90 whole entry, looked up): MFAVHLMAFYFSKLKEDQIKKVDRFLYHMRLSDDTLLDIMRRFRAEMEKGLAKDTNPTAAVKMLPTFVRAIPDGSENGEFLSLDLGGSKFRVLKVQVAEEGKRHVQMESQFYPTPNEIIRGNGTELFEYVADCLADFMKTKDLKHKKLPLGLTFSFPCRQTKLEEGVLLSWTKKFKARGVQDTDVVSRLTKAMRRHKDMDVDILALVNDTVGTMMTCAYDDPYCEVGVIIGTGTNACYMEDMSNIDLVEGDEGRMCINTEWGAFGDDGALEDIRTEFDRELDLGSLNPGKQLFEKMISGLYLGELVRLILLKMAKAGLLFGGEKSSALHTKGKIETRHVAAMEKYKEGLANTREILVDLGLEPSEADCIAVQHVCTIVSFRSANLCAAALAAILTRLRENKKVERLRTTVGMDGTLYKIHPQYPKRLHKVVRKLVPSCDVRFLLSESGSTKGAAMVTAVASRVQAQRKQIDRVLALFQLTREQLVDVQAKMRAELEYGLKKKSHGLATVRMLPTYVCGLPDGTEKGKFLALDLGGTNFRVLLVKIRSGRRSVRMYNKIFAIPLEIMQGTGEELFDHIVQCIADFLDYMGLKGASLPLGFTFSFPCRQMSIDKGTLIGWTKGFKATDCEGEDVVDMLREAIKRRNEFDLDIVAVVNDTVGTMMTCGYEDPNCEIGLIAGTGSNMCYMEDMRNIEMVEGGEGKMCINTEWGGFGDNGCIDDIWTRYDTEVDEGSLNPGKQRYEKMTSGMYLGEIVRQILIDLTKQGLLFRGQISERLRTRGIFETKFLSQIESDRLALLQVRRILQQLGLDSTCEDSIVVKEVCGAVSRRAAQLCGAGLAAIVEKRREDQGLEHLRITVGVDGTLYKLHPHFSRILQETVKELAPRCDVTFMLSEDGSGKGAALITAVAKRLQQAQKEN
#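 System: Recombinant HKDC1 hexokinase | Amount: HKDC1 at 5 µg/mL | Reagent: Glucose with 1 mM ATP | Doses: Single 20 µM dose | Incubation: Reaction time 90 min, room temperature, protected from light | Signal: Coupled resazurin fluorescence, excitation 525 nm, emission 613 nm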
# DTT redox prof: compounds producing H2O2 with reducing agent – biochemical, NIH compound library profiling, artefact control for MLSCN library redox annotation, primary screen | DTT-dependent redox cycling H2O2, phenol red/HRP absorbance; 100% = 100 µM peroxide control, 0% = buffer | activation, % at 10 µM | actives 0.03% (n = 200,000) | AID 878;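 active means activation of at least 50% relative to the plate's high and low controls in the primary single-dose screen; inactive means activation below 50%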;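 further: compound incubated with DTT at 0.8 mM final as the reducing agent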
# Apaf-1 inh: blocks human Apaf-1 apoptosome activity | O14727 | reconstituted apoptosome caspase-3 activity, DEVD-Rh110 fluorescence | inhibition, % at 20 µM | actives 0.71% (n = 330,000); active means inhibition of at least 40% at 20 µM;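 further: plate controls were DMSO wells for no effect and DEVD-CHO caspase inhibitor wells for full effect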
#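 System: Apoptosome proteins | Medium: Hepes pH 7.5 with detergent and BSA | Also added: Cytochrome c trigger plus (Z-DEVD)2-Rh110 caspase-3 substrate | Incubation: 30 min compound preincubation, 50 min activation, room temperature | Detection: Rhodamine 110 fluorescence at Ex 480/Em 540 nm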
# GSTO1 inh: counter-screen for RBBP9 inhibitors: inhibitors of human GSTO1 | recombinant GSTO1, activity-based probe fluorescence polarization | actives 1.1% (n = 300,000) | AID 1974 | inhibition, % at 5.96 µM;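 active means inhibition above the campaign mean inhibition plus 3 SD, cut at about 35% in these data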;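 further: 0% = GSTO1-1 with DMSO and 100% = wells lacking GSTO1-1 enzyme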
# * marks the source's active call; other numbers are inactive results; i = inactive; . = not tested or not shown. Most compounds without a hit are left out; they make up all but 1.4% or so of the library.
SMILES,UBC9 SUMO inh,HKDC1 inhibitor,DTT redox prof,Apaf-1 inh,GSTO1 inh
CC1CCN(Cc2c(C(=O)N/N=C/c3ccccc3O)nnn2-c2nonc2N)CC1,54*,-10,.,4,1
CCN(CCC(=O)Nc1cc([N+](=O)[O-])ccc1OC)Cc1ccccc1,69*,-3,0,17,14
COC(=O)C1=C(C)N(Cc2ccccc2)C(=NCc2cc(OC)c(OC)c(OC)c2)N[C@H]1c1cccc(F)c1,-17,2,.,12,6
CN(C)[C@@H]1C(=O)C(C(=O)NCN2CCCC2)=C(O)[C@@]2(O)C(=O)C3=C(O)c4c(O)cccc4[C@@](C)(O)C3CC12 (some centres not stated),77*,.,1,.,.
O=C(CCC(=O)N1CCN(c2ccc(C(F)(F)F)cn2)CC1)c1cccs1,.,-3,.,-1,.
Cc1cccc(NC(=O)Cn2c(O)c(N=NC(=O)c3ccccc3O)c3ccccc32)c1,54*,-10,0,15,-1
CCNC(=S)N1CCN(c2ccccn2)CC1,15,-2,0,-17,-1
C#CCOCCOCCOCCNc1nc(N2CCN(C(=O)CCCCCCCCCCNC(=O)[C@H]([C@@H](C)CC)n3cc(CCCCN=C(N)N)nn3)CC2)nc(N2CCN(C(=O)CCCCCCCCCCNC(=O)[C@H]([C@@H](C)CC)n3cc(CCCCN=C(N)N)nn3)CC2)n1,.,.,.,41*,-5
CCCCn1c(SCC(N)=O)nc2c(sc3ccccc32)c1=O,12,3,1,-1,50*
O=C1CC(CSc2ccc(Cl)cc2)=NN1,-15,-5,.,6,37*
CCC(=O)OCCNc1cc(SCCC(=O)OC)c2nonc2c1[N+](=O)[O-],63*,3,1,24,7
CSC(=S)NN=C(C)c1cccc(C)n1,.,-37,.,.,.
O=C(OCn1ncc(Br)c(Br)c1=O)c1ccc(F)cc1,-80,28,0,4,36*
CCCCCn1c(SCC(=O)c2ccccc2)nc2cc(C(=O)NCC3CCCO3)ccc2c1=O (configuration not stated),.,-3,.,.,.
O=C(O)/C=C\C(=O)Nc1ccccc1C(=O)N1CCC(O)(c2ccc(Cl)cc2)CC1,.,-6,.,.,.
c1ccc2c(c1)-c1cccc3c1c-2cc1ccccc13,.,.,.,1,.
COc1ccc2oc(-c3ccco3)cc(=O)c2c1,48,1,-1,-22,2
O=C(Nc1ccnn1C1CCN(Cc2ccc(CO)o2)CC1)c1ccccc1,6,-5,.,7,2
COc1ccc2c(n1)Sc1nc3ccccc3nc1N2,75*,19,.,.,-3
CCCN(CC(=O)Nc1ccccc1OC)C(=O)c1cc(S(=O)(=O)NCc2ccccc2)ccc1C,9,-8,.,62*,-3
O=C(CCl)N(C/C=C/c1ccccc1)c1ccc2c(c1)OCCO2,8,28,0,16,93*
Cc1nnc(N/N=C\c2ccc(-c3ccccc3[N+](=O)[O-])o2)n1N,90,12,0,.,36*
CC(=O)Nc1ccc(S(=O)(=O)Nc2nc3ccccc3nc2Nc2ccc3ccccc3c2)cc1,55*,5,1,26,-11
O=C(O)COc1ccc(Br)cc1C(c1c(C(=O)O)[nH]c2ccccc12)c1c(C(=O)O)[nH]c2ccccc12,24,15,.,20,55*
O=C1N/C(=N/N=C/c2ccccc2O)SC1Cc1ccc(F)cc1 (configuration not stated),61*,-5,.,-8,-23
SMILES,UBC9 SUMO inh,HKDC1 inhibitor,DTT redox prof,Apaf-1 inh,GSTO1 inh
CC(=O)c1ccc(N2CCN(S(=O)(=O)c3ccc4c(c3)CC(=O)N4)CC2)cc1,-5,6,.,-4,-9
Oc1ccc(NCc2cccc(OCc3ccc(F)cc3)c2)cc1,74*,3,-2,15,77*
COc1ccc(N2CCN(C(=O)Cc3ccc(OC)c(OC)c3)CC2)cc1,2,-3,.,i,5
O=C1CCN(CCc2ccccc2)CCN1[C@H](CSc1ccc(Br)cc1)c1ccccc1,-6,2,.,19,-3
COCCN1C=C2C(=O)C(C)(OC(=O)CCc3ccccc3)C(=O)C=C2C=C1c1ccc(C#N)cc1 (configuration not stated),20,25,.,27,13
CCOC(=O)C1=C(COC(=O)COc2ccccc2C#N)NC(=O)NC1C (configuration not stated),.,0,.,-1,1
CC(=O)Oc1ccc(-c2csc(Nc3ccc(S(N)(=O)=O)cc3)n2)cc1,12,-8,1,-11,4
NS(=O)(=O)c1ccc(Nc2ccc([N+](=O)[O-])c3nonc23)cc1,-6,1,.,12,37*
O=c1oc(-c2cccs2)nc2sc3c(c12)CCC3,51*,-4,-1,-11,-2
COc1ccc(S(=O)(=O)N(C)C)cc1NC(=O)CCNC(=O)c1ccccc1OC,20,-4,.,9,0
COc1ccc(CCn2c(NN=C(C)C)nc3c2c(=O)[nH]c(=O)n3C)cc1,15,10,.,-3,46*
C[C@@H]1O[C@@H](OC2C(O)C(OCCc3ccc(O)c(O)c3)OC(CO)C2OC(=O)/C=C/c2ccc(O)c(O)c2)[C@H](O)[C@H](O)[C@H]1O (some centres not stated),.,.,.,-3,54*
O=C1/C(=C/c2ccccn2)SC(=S)N1N1CCOCC1,-19,-8,.,-12,1
CCOc1ccccc1CNC(=O)C1CCN(c2nnc(C)c3c(C)n(-c4ccc(C)cc4)nc23)CC1,-1,2,.,41*,22
Cc1ccc2nsnc2c1N,19,1,7,-4,15
COC(=O)c1c(NC(=O)Cc2ccccc2)sc2c1CC(C)(C)NC2(C)C,4,1,.,16,4
CCOC(=O)c1ccc(Nc2nc(N)c3cc(OC)c(OC)cc3n2)cc1,-7,5,.,54*,-1
Cc1cccc(CCN2CCN=C2Nc2ccccc2)c1,.,-6,.,-7,0
CCN(CC)CCNS(=O)(=O)c1ccc2c3c(cccc13)C(=O)N2,58*,9,.,-16,2
Oc1c(/C=N/Nc2cccc3cccnc23)ccc2ccccc12,66*,6,6,30,3
N#CC1=C(N)OC2=C(C(=O)CCC2)[C@]12C(=O)N(CC(N)=O)c1ccccc12,2,-1,2,-4,1
Cc1nc2ccccc2n1/N=C/c1ccc([N+](=O)[O-])s1,11,-7,0,1,47*
NC(=S)n1[nH]c(-c2ccc([N+](=O)[O-])cc2)c(N=Nc2cccc([N+](=O)[O-])c2)c1=O,59*,-5,2,.,.
CNS(=O)(=O)c1ccc(CNC[C@H]2O[C@@H](n3cnc(C(N)=O)n3)[C@H](O)[C@@H]2O)cc1,.,-6,.,.,.
O=C(CSc1nnc(C2CC2)n1CC1CCCO1)Nc1ccc(Cl)cc1 (configuration not stated),12,-1,.,3,-2
Oc1cccc(/C=N/Nc2cccc3cccnc23)c1,-15,-6,0,21,.
COc1ccc(-c2csc(NC(=O)c3ccccc3NS(=O)(=O)c3ccc(F)c(F)c3)n2)cc1,67*,5,0,20,-48

# Assay outcomes: PubChem BioAssay, several laboratories
